Only some compounds are listed: those with a hit (about 2.5% of all), similar ones and a draw of the others.
EP2 mod: EP2 receptor modulators, cAMP readout, primary screen, cell-based, HTRF cAMP, PGE2 stimulation | AID 940, 2007 | Prostaglandin E2 receptor EP2 subtype (Homo sapiens), P43116 | 0.83% of 260,000 active | EP2-expressing cells, cAMP HTRF FRET, PGE2 co-stimulation | induction, % at 25 µM;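 active means compounds whose cAMP rise, as percent of the full-agonist control response, exceeds 60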;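 further: rat C6 glioma line stably carrying human EP2 under a CMV promoter; the protocol text gives 20 µM as final concentration; 100% = response of wells given 1 µM PGE2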
Target sequence (P43116 whole entry, looked up): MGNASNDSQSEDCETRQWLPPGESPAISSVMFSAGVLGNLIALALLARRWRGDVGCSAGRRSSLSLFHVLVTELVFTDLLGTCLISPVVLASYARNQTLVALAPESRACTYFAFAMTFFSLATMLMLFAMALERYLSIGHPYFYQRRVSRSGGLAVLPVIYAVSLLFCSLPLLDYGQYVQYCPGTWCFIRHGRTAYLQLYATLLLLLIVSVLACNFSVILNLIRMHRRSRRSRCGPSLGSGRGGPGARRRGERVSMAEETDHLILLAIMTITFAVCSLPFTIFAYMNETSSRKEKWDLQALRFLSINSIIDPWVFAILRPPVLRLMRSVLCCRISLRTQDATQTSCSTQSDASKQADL
HKDC1 inh: HKDC1 hexokinase inhibitors, primary screen, biochemical, fluorescence, uHTS; Q2TB90; 0.16% of 340,000 active; inhibition, % at 20 µM; recombinant HKDC1, G6PDH/diaphorase resazurin coupled fluorescence;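 active means inhibition above about 35% when tested at 20 µM, limit read from the data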;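 further: plate controls were DMSO wells with enzyme for no effect and DMSO wells lacking enzyme for full effect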
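Incubation: 90 min at room temperature in dark / Material: recombinant HKDC1 (HK5) hexokinase enzyme, produced in-house / Quantity: enzyme 5 µg/mL final / Compound: one dose of 20 µM, 1% DMSO / Reagent: glucose and ATP substrates / Buffer or medium: Tris pH 8.0 buffer with MgCl2, Tween-20, BSA, BME / Technique: resorufin fluorescence at 613 nm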
PHOSPHO1 block: PubChem AID 1565; Phosphoethanolamine/phosphocholine phosphatase (Homo sapiens), Q8TCT1; recombinant PHOSPHO1, absorbance phosphatase assay; inhibition, % at 13.3 µM; 1.1% of 290,000 active; in the data active means inhibition above about 60%
Target sequence (Q8TCT1 whole entry, looked up): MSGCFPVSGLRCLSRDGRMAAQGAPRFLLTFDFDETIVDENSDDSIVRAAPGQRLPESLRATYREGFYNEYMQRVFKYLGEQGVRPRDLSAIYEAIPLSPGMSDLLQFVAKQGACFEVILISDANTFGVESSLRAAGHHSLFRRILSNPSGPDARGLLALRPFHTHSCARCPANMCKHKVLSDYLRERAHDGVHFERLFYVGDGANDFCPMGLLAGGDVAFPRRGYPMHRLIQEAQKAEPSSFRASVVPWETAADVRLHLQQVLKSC
PGE2 EP2 inh: human EP2 receptor antagonists, primary screen, TR-FRET cAMP, C6 glioma cells; Prostaglandin E2 receptor EP2 subtype (Homo sapiens), P43116; C6 glioma cells expressing human EP2; cells stimulated with saturating PGE2; inhibition, % at 25 µM; 0.52% of 260,000 active;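 active means percent inhibition above 40 after rounding to a whole number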;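 further: rat C6 glioma host cells with rolipram phosphodiesterase inhibitor present; the protocol text gives 20 µM as final concentration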
TbHK1 inh: Trypanosoma brucei hexokinase 1 inhibitors, primary screen, biochemical, G6PDH-coupled NADH absorbance, MLSCN library. 0.11% of 220,000 active. hexokinase 1 [Trypanosoma brucei]. recombinant TbHK1, G6PDH-coupled NADH A340. inhibition, % at 10 µM;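 active means inhibition of 50% or more in the single-dose primary screen; inactive means inhibition below 50%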
PfG6PD inh: PfG6PD enzyme inhibitors, primary screen, biochemical, fluorescence intensity, uHTS. inhibition, % at 20 µM. 0.78% of 350,000 active. glucose-6-phosphate dehydrogenase-6-phosphogluconolactonase (Plasmodium falciparum 3D7). PfGluPho enzyme, NADPH resazurin-diaphorase fluorescence;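 active means inhibition reaching at least a set limit at 20 µM in the primary screen, cut at about 59% in these data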;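 further: 0% = DMSO wells with substrate and 100% = DMSO wells lacking glucose-6-phosphate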
* hit, by the source's call; x = no result shown; ! = a repeat was not active.

SMILES	EP2 mod	HKDC1 inh	PHOSPHO1 block	PGE2 EP2 inh	TbHK1 inh	PfG6PD inh
O=C(Cn1cc([N+](=O)[O-])cn1)N1CCCc2ccccc21	-28	-5	64*	10	0	-1
CCCN1C(=O)C(NC(C)=O)c2ccccc21 (stereo not drawn)	11	14	3	4	-1	-3
NC(=O)CN1C(=O)Cc2ccccc21	-9	x	x	10	x	x
Nc1ccc(C2=Nc3cccc4cccc(c34)N2)cc1	-15	-1	-12	7	-20	18
O=C(CSc1ncnc2sc3c(c12)CCCC3)OCc1ccccc1	62*	x	x	8	x	x
O=C(Cn1cnc2ccccc2c1=O)N1C2CCC1CC(c1ccc(F)cc1)C2 (stereo not drawn)	-57	x	x	1	x	x
COC(=O)[C@H]1CCc2ccccc2N1C(=O)Cc1cccs1	-8	x	x	x	x	x
Cc1nc2ccc3nc(NC(=O)c4ccc5c(c4)OCCO5)sc3c2s1	4	-6	-4	52*	-10	8
CC(C(=O)NC1CC1)N1CCC(N2CCCCC2)CC1 (stereo not drawn)	12	x	x	17	x	x
S=C1SCN(C2CCCCCCCCCCC2)CN1C1CCCCCCCCCCC1	12	x	x	41*	x	x
C[C@]1(c2ccccc2)O[C@@H]2C[C@H]3[C@@H]4CCC5=CC(=O)C=C[C@@]5(C)[C@@]4(F)[C@H](O)C[C@]3(C)[C@]2(C(=O)CO)O1	2	x	x	51*	x	x
Cc1ccc(C(=O)OCC(=O)Nc2sc3c(c2C#N)CCCC3)cc1NC(=O)c1ccco1	27	6	64*	15	-6	-26
O=C(c1cc(-n2cnnc2)ccc1Cl)N1CCN(c2nc(-c3ccccc3)cs2)CC1	2	1	-4	x	-13	14
Nc1c(C(=O)c2ccc(Cl)cc2)sc2nsc(SCCN3CCOCC3)c12	-19	3	63*	8	-11	12
CCOC(=O)C1(C)C=C(Nc2ccccc2)C(=O)N1c1ccccc1 (stereo not drawn)	62*	-1	57	7	-1	21
OC(CN1CCC(O)(c2ccccc2F)CC1)c1ccc(Cl)c(Cl)c1 (stereo not drawn)	-74	x	x	3	x	x
Cc1ccc(C(=O)Nc2sc3c(c2C(=O)NC2CCS(=O)(=O)C2)CCCC3)cc1 (stereo not drawn)	4	x	x	14	x	x
Cc1ccc2nc(NCc3ccccc3)c(C=O)c(=O)n2c1	10	-8	-2	3	-4	-8
O=C(COC(=O)c1ccco1)Nc1ccc(Cl)cc1Cl	-30	x	x	7	x	x
S=c1[nH]nc(-c2ccccc2Cl)n1Cc1ccccc1	29	-8	37	4	0	35
CN(C(=O)C=Cc1ccccc1)c1ccccc1	x	-6	x	x	x	-9
CCC(O)C1CCN(C(=O)c2ccc(OC3CCN(Cc4ccccn4)CC3)cc2)CC1 (stereo not drawn)	x	-5	70*	x	x	1
CCOC(=O)CSc1nnc(-c2ccccc2NC(=O)c2ccccc2)o1	-15	13	14	15	-25	2
COc1ccc(-n2nnnc2SCC(=O)N(C2CCCCC2)C2CCCCC2)cc1OC	69*	x	x	16	x	x
CCc1c(C)[nH]c2ccc(C)cc2c1=S	54	x	x	16	x	x
SMILES	EP2 mod	HKDC1 inh	PHOSPHO1 block	PGE2 EP2 inh	TbHK1 inh	PfG6PD inh
CCN=c1scc(C)n1/N=C/c1cc(Br)c(O)c(Br)c1	12	1	-111	7	-6	3
CCC(c1nnnn1C(C)(C)C)N(Cc1cc2cc(C)ccc2[nH]c1=O)C1CCCCC1 (stereo not drawn)	75*	x	x	17	x	x
CCOc1ccc(C(O)CN2CCC3(CC2)CC(O)c2cc(C)ccc2O3)cc1 (stereo not drawn)	-47	x	x	11	x	x
O=C(O)c1ccc(S(=O)(=O)N(CC2CC=CCC2)CC2CCCO2)cc1 (stereo not drawn)	-2	x	x	13	x	x
OCCC1CN(Cc2nc(-c3ccccc3)cs2)CCN1C1CCCC1 (stereo not drawn)	-20	-10	64*	8	-2	9
O=C(Nc1nnc(S(=O)(=O)N2CCOCC2)s1)c1ccccc1F	x	6	12	x	x	13
Cc1cccc(-c2nnc(SCc3ccc(C#N)cc3)n2Cc2ccco2)c1	18	6	64*	0	-1	-2
O=C(NC(=S)NNC(=O)c1cc2ccccc2cc1O)c1ccco1	-16	-33	-9	5	-24	-26
Cc1cc([N+](=O)[O-])cc2c1NC(c1ccccn1)C1CC=CC21 (stereo not drawn)	-4	4	53	8	-11	16
Cc1ccc(S(=O)(=O)N2CCCCC2C(=O)N2CCN(C)CC2)cc1 (stereo not drawn)	3	-7	62*	9	-1	9
Cc1cc(=O)cc(C)n1-c1ccc(Br)cc1	23	8	-27	5	-4	11
Cc1ccc(C(=O)Nc2ccc(S(=O)(=O)Nc3ncccn3)cc2)cc1C	-19	x	x	7	x	x
S=c1nc(COc2ccccc2)[nH]c2ccccc12	66*	-2	-84	19	x	31
CC[n+]1c(/C=C2\Sc3cc(C)ccc3N2C)ccc2ccccc21	-44	x	x	45*	x	x
CCCCSC1=N/C(=C/c2ccsc2)C(=O)N1c1ccccc1	47	-2	3	11	6	20
CCOC(=O)CNC(=O)C1CCC(CNS(=O)(=O)c2cccc3nsnc23)CC1 (stereo not drawn)	x	-5	65*	x	x	-13
C=CCOc1c(CNc2ccc3[nH]c(=O)[nH]c3c2)cccc1OC	-2	-1	8	8	-7	21
Oc1ccc2ccccc2c1/C=C/c1ccc2c(Br)cc(Br)c(O)c2n1	4	10	x	42*	x	-20
c1cc2c3c(cccc3c1)NC1(CCC3(CC1)Nc1cccc4cccc(c14)N3)N2	-42	12	-1	89*	-39	33
CC1CCN(CC(=O)Nc2ccccc2C(=O)c2ccccc2)CC1	63*	-6	1	0	-4	-4
Cc1cccc(C)c1NC(=O)COC(=O)c1ccccc1[N+](=O)[O-]	5	-4	63*	6	-3	-3
CCSc1nc2ccccc2c(=O)n1Cc1ccc(F)cc1	65*	-1	-13	7	1	-4
Nc1nc(Nc2ccccc2F)nc(NCc2ccccc2)c1[N+](=O)[O-]	76*	-4	36	6	-8	8
COc1ccc(Nc2nc3[nH]c(=O)cc(O)c3s2)cc1	4	3	21	7	-14	42
CCn1c(SCC(=O)Nc2cccc(OC)c2)nnc1-c1ccc(Cl)cc1	-16	6	74*	7	1	18
COC(=O)c1ccccc1NC(=O)CSc1nc2ncccc2[nH]1	-7	4	64*	12	-3	-11
O=C1CN(C(=O)CSc2nnc(-c3ccccc3)n2Cc2ccc3c(c2)OCO3)c2ccccc2N1	-99	0	69*	10	0	-1
